Activity calls are given as the source filed them. No cut-off for these calls is given here.
Key:
[1] = test system: Middle East respiratory syndrome-related coronavirus; experiment: Binding affinity to N-terminal domain of MERS-CoV nucleocapsid protein assessed as interaction with W43 pocket at 10 uM incubated for 1 hr by fluorescence spectral analysis
Method in brief: (§1)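 1 μM N protein was incubated with 10 μM compound or buffer at 4 °C for 1 h in 50 mM Tris-HCl (pH 8.3), 150 mM NaCl. Tryptophan fluorescence was excited at 280 nm and emission scanned over 300–400 nm.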

[2] = Cytotoxicity in African green monkey Vero E6 cells incubated for 48 hrs by neutral red uptake assay; assay type: cell-based, Vero C1008; conditions: chlorocebus sabaeus
[3] = test system: Middle East respiratory syndrome-related coronavirus; experiment: Antiviral activity against MERS-CoV infected in African green monkey Vero E6 cells incubated for 48 hrs by neutral red uptake assay; assay type: functional, organism-based; conditions: Vero C1008, 48 h
[4] = Therapeutic index, ratio of CC50 for cytotoxicity in African green monkey VeroE6 cells incubated for 48 hrs by neutral red uptake assay to EC50 for antiviral activity against MERS-CoV infected in African green monkey Vero E6 cells incubated for 48 hrs by neutral red uptake assay; assay type: toxicity, cell-based, Vero C1008; conditions: read-out: Ratio CC50/EC50
Vero C1008 [5] = experiment: Inhibition of nucleocapsid protein expression in HCoV EMC/2012 infected in African green monkey Vero E6 cells at 100 uM by immunofluorescence microscopy; assay type: functional; conditions: Human betacoronavirus 2c EMC/2012
Vero C1008 [6] = experiment: Induction of intracellular nucleocapsid protein aggregation in HCoV EMC/2012 infected in African green monkey Vero E6 cells at 50 uM by immunofluorescence microscopy; assay type: cell-based; conditions: Human betacoronavirus 2c EMC/2012
[7] = test system: Middle East respiratory syndrome-related coronavirus; experiment: Binding affinity to N-terminal domain of MERS-CoV nucleocapsid protein assessed as induction of blue shift in fluorescence spectrum at 10 uM incubated for 1 hr by fluorescence spectral analysis; method in brief: as §1
[8] = test system: Middle East respiratory syndrome-related coronavirus; experiment: Binding affinity to N-terminal domain of MERS-CoV nucleocapsid protein assessed as maximum dimension at 440 uM by SAXS analysis (reference value: 207 angstrom)
[9] = Antiviral activity against HCoV EMC/2012 infected in African green monkey Vero E6 cells assessed as reduction in viral replication at 50 uM incubated for 48 hrs by RT-qPCR analysis; assay type: functional, Human betacoronavirus 2c EMC/2012, Vero C1008; set-up: scale not given: the % may be the effect or the level left
Vero C1008 [10] = experiment: Antiviral activity against HCoV EMC/2012 infected in African green monkey Vero E6 cells assessed as reduction in viral titer at 50 uM incubated for 48 hrs by crystal violet staining based viral plaque assay; assay type: functional; conditions: Human betacoronavirus 2c EMC/2012
[11] = test system: Middle East respiratory syndrome-related coronavirus; experiment: Binding affinity to N-terminal domain of MERS-CoV nucleocapsid protein assessed as denaturation melting temperature at 10 uM incubated for 1 hr by fluorescent thermal stability assay (reference value: 42 degC)
[12] = test system: Middle East respiratory syndrome-related coronavirus; experiment: Binding affinity to N-terminal domain of MERS-CoV nucleocapsid protein assessed as radius of gyration at 440 uM by SAXS analysis (reference value: 58 angstrom)
Vero C1008 [13] = experiment: Antiviral activity against HCoV EMC/2012 infected in African green monkey Vero E6 cells assessed as reduction in viral titer at 100 uM incubated for 48 hrs by crystal violet staining based viral plaque assay; assay type: functional; conditions: Human betacoronavirus 2c EMC/2012
Vero C1008 [14] = experiment: Antiviral activity against HCoV EMC/2012 infected in African green monkey Vero E6 cells assessed as reduction in viral replication at 100 uM incubated for 48 hrs by RT-qPCR analysis; assay type: functional; conditions: Human betacoronavirus 2c EMC/2012

Compound	Activity [1]	CC50 at 48 h [2]	EC50 [3]	selectivity ratio at 48 h [4]	inhibition (Vero C1008 [5])	Activity (Vero C1008 [6])	Activity [7]	Activity [8]	Activity [9]	Activity (Vero C1008 [10])	Tm [11]	Activity [12]	Activity (Vero C1008 [13])	Activity (Vero C1008 [14])
O=C(OCc1ccccc1)N1c2ccccc2CC1CO (stereo not given)	Active	460 µM	> 100 µM											
CN(C)Cc1c[nH]c2ccc(OCc3ccccc3)cc12	Active	805 µM	32.1 µM	25.1	Active	Active	Active	230 Angstrom	40%	Active	45 °C	65 Angstrom	Active	Active
CCc1cccc2c3c([nH]c12)C(CC)(CC(=O)O)OCC3 (stereo not given) [ETODOLAC]	Active	570 µM	> 100 µM											
